Experimental data pooled from the literature.
Lines come from different studies, so protocols differ.
Target: Phosphatidylinositol 4,5-bisphosphate 3-kinase catalytic subunit beta isoform (PIK3CB, Homo sapiens, UniProt P42338)

| SMILES | effect on | method | concentration | remaining binding [%] |
| --- | --- | --- | --- | --- |
| CCN1CCN(Cc2ccc(C(=O)Nc3ccc(C)c(Oc4ccc5c(c4)CC(=O)N5)c3)cc2C(F)(F)F)CC1 | binding | competition with immobilised ligand | 1 µM | 100 |
| F[C@@H]1CCN(c2nccc(-c3cnn4ncccc34)n2)C1 | binding | – | 1 µM | 100 |
| O=c1nc(-c2ccccn2)sc2ccccc12 | cell-free assay | competition with immobilised ligand | 1 µM | 100 |
| N[C@H]1CCN(c2nccc(-c3cnn4ncccc34)n2)C1 | binding | – | 1 µM | 100 |
| CN(c1ccnc(CNc2nc(Nc3ccc4c(c3)CC(=O)N4)ncc2C(F)(F)F)n1)S(C)(=O)=O | cell-free assay | competition with immobilised ligand | 1 µM | 100 |
| Nc1ncc2c(n1)-c1c([nH]c3ccc(C#CC4CC4)cc13)CCCC2 | binding | competition with immobilised ligand | 1 µM | 100 |
| Cc1cnn2ncc(-c3ccnc(N(C)C)n3)c2c1 | binding | – | 1 µM | 74 |
| O=C(NCc1ncc(C(F)(F)F)cc1Cl)c1ccc2c(c1)C1(CCS(=O)(=O)CC1)[C@H](C1CC1)N2S(=O)(=O)c1ccc(F)cc1 | cell-free assay | competition with immobilised ligand | 1 µM | 68 |
| O=C(c1ccc(Nc2nccc(-c3cc4ccccc4s3)n2)cc1)N1CCC(N2CCCC2)CC1 | binding | competition with immobilised ligand | 1 µM | 86 |
| C[C@H]1CCN(c2nccc(-c3cnn4ncccc34)n2)C1 | binding | – | 1 µM | 65 |
| O=C(NCC1CCOCC1)c1n[nH]cc1NC(=O)c1c(F)cccc1F | binding | competition with immobilised ligand | 1 µM | 91 |
| O=C(c1ccc(Nc2ncc(Cl)c(-c3ccc(Cl)s3)n2)cc1)N1CCC(N2CCCC2)CC1 | binding | competition with immobilised ligand | 1 µM | 100 |
| Cc1cc(NC(=O)c2cccc(S(F)(F)(F)(F)F)c2)cc(-n2ccn3nc(-c4cccnc4)cc23)c1 | cell-free assay | competition with immobilised ligand | 1 µM | 100 |
| CN(CCCC(F)(F)F)c1nccc(-c2cnn3ncccc23)n1 | binding | – | 1 µM | 100 |
| O=C(NCCCN1CCOCC1)c1ccc(Nc2nccc(-c3cc4ccccc4s3)n2)cc1 | binding | competition with immobilised ligand | 1 µM | 100 |
| COc1cnc(Nc2cccc(S(N)(=O)=O)c2)nc1N1CCN(c2ccccc2)CC1 | binding | competition with immobilised ligand | 1 µM | 86 |
| C[C@@H]1CN(c2cc(-c3n[nH]c4ccc(OC5(C)CC5)cc34)ncn2)C[C@H](C)O1 | cell-free assay | competition with immobilised ligand | 0.1 µM | 59 |
| COc1cnc(Nc2cccc(S(N)(=O)=O)c2)nc1N1CCN(c2ccccc2)C(=O)C1 | binding | competition with immobilised ligand | 1 µM | 100 |
| COc1cc(-c2cn(C3CCc4ccccc4N(CC(F)(F)F)C3=O)nn2)ccc1-n1ccc(C)n1 (stereo not drawn) | cell-free assay | competition with immobilised ligand | 1 µM | 100 |
| C[C@@H](c1ccc(-n2cnc3c(N)ncnc32)cc1)N1CCc2nn(C)c(Cc3ccccc3)c2C1=O | binding | competition with immobilised ligand | 0.1 µM | 99 |
| CC1CCCN1c1nccc(-c2cnn3ncccc23)n1 (stereo not drawn) | binding | – | 1 µM | 100 |
